Measurements taken from ChEMBL document CHEMBL3352439, “γ-Butyrolactone, cytochalasin, cyclic carbonate, eutypinic acid, and phenalenone derivatives from the soil fungus Aspergillus sp. PSU-RSPG185” (J Nat Prod, 2014).
The source made the active and inactive calls. The rule behind the calls is not given here.

What was measured:
[1] = system: Plasmodium falciparum; assay: Antimalarial activity against multidrug-resistant Plasmodium falciparum K1 assessed as [3H]-hypoxanthine incorporation 24 to 42 hrs by scintillation counting analysis; assay type: functional, organism-based
Procedure, shortened: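 Microculture radioisotope technique against multidrug-resistant K1 parasites; dihydroartemisinin as reference drug.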

[2] = system: KB; assay: Cytotoxicity against human KB cells by colorimetric method; assay type: functional, cell-based
Procedure, shortened: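 KB cells assayed by the method of O'Brien and coworkers; ellipticine as reference compound; IC50 derived.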

[3] = system: Mycobacterium tuberculosis; assay: Antimicrobial activity against Mycobacterium tuberculosis H37Ra assessed as growth inhibition by green fluorescent protein-based fluorescent detection; assay type: functional, organism-based
Procedure, shortened: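 Growth inhibition read by GFP-based fluorescence; isoniazid as reference drug; result reported as MIC.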

[4] = system: Vero; assay: Cytotoxicity against african green monkey Vero cells by colorimetric method; assay type: cell-based; conditions: Chlorocebus sabaeus
Procedure, shortened: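 Vero cells assayed by a colorimetric method; ellipticine as reference compound; IC50 derived.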

Compound | Activity [1] | inhibition [2] | Activity [3] | IC50 [2] [µM] | IC50 [4] [µM]
CC1=C[C@@H]2[C@H]3[C@H]([C@H](O)C(=O)[C@]24C(=O)N[C@@H](CC(C)C)[C@@H]4[C@@H]1C)[C@@H](O)CCC[C@]3(C)O | inactive | inactive | inactive | – | –
C=C(C)C#Cc1cc(C(=O)O)ccc1O | inactive | inactive | inactive | – | –
COc1c(O)c2c3c(c(O)cc(C)c3c1O)C(=O)[C@](C)(C/C=C(\C)CC/C=C(\C)CC[C@@H](O)C(C)(C)O)C2=O | inactive | inactive | inactive | – | –
CO[C@@]1(C/C=C(\C)CC/C=C(\C)CC[C@@H](O)C(C)(C)O)C(=O)c2c(O)cc(C)c3c(O)c(C)c(O)c(c23)C1=O | inactive | – | inactive | 48.4 | 34.2
